14 compounds from PubChem BioAssay can be followed below.

The nature of assay [1]: reducers of endogenous Her2 protein level, primary screen, SKBR3 breast tumor cells, AlphaScreen, ATP viability (AID 461;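 active means Her2 level under about 52% in both replicate screens, with viability over 70% of control, limit read from the data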;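 on Her2 level: lower value means less Her2 protein in the cells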;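 on viability: percent of carrier control wells set as 100% viability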). The following applies: 18-24 h, measured here: SKBR3 viability, ATP luminescence, at 10 µM. (Bead proximity is the source of the signal in Alpha formats.)
The target of assay [2] is Receptor tyrosine-protein kinase erbB-2 (Homo sapiens) (UniProt P04626). The description is as above. The following applies: 18-24 h, at 10 µM, stronger effect = lower value.
Receptor tyrosine-protein kinase erbB-2 (Homo sapiens), sequence (P04626 whole entry, looked up): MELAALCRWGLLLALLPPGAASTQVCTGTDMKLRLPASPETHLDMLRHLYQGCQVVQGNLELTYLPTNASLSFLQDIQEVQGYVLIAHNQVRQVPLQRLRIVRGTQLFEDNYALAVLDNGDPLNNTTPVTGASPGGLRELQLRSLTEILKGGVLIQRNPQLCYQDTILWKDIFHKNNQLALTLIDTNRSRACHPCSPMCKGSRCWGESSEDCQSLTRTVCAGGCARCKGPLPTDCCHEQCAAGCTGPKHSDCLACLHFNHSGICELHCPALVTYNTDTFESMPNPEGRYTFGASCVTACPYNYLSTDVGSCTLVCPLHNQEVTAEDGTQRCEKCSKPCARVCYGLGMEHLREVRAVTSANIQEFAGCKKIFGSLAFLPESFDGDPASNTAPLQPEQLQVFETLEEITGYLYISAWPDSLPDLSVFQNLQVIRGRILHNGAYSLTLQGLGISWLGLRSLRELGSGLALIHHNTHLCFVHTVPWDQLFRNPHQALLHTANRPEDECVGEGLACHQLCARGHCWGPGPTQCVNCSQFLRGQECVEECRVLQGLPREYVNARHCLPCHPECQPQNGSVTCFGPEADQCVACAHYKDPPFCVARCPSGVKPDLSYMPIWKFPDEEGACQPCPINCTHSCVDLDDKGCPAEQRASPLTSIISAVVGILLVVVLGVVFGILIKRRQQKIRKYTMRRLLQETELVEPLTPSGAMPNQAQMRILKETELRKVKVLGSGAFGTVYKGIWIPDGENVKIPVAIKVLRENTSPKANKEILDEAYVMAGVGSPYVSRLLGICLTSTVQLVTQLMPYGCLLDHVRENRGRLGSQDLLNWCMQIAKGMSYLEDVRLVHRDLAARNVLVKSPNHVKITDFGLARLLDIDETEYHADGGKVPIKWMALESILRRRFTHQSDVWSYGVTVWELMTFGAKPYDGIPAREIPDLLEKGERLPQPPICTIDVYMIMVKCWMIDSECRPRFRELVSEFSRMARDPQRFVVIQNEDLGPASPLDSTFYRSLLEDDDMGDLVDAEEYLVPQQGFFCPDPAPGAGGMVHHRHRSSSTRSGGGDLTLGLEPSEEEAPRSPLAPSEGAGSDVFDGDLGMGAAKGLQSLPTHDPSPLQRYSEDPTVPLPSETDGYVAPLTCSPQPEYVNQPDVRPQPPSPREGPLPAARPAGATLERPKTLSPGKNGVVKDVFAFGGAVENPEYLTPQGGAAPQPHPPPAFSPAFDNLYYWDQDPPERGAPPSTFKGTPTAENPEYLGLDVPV
Assay [3] is described as follows: SK-BR-3 cell growth inhibitors, pilot screen, 24 h, human (AID 572;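 active means viability at or below 10% of carrier control in both of two separate runs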;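 further: compound exposure lasted between 18 and 24 h rather than exactly 24 h; 100% = carrier-treated control wells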). The settings on record: SK-BR-3 viability, CellTiter-Glo luminescence, at 10 µM, stronger effect = lower value. (In general: Cellular ATP, detected with luciferase, serves as a proxy for viable cell number.)
Assay [4] in a line: HUVEC growth inhibition – cell-based, human, primary screen (AID 575;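 active means viability at or below 30% in both replicate assays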;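 further: 100% = median of untreated cell wells with 0.1% DMSO on each plate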). The following applies: HUVEC proliferation, CellTiter-Glo luminescence, 72 h; at 10 µM; stronger effect = lower value. Put shortly:
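Material: primary human umbilical vein endothelial cells / Schedule: 72 h exposure, 37 °C, 5% CO2, 30 min RT equilibration / Signal: ATP-based CellTiter-Glo luminescent read / Read-out basis: percent of median DMSO-control luminescence / Control set: 32 DMSO-only cell-control wells (high), 32 MePR drug-control wells (low) per plate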

The nature of assay [5]: growth inhibitors of H69AR lung tumor, primary screen, human, duplicate replicates (AID 580).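 Further: 100% = mean luminescence of untreated wells and 0% = no signal.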 The following applies: H69AR lung tumor cells viability, ATP luminescence, 72 h; at 10 µM; stronger effect = lower value.
Assay [6] in a line: reversal of MRP1-mediated doxorubicin resistance, pilot screen, H69AR cells, doxorubicin co-treatment (AID 601;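 active means viability loss from added drug above about 55%, and viability with drug at most 40%, in both replicates, limit read from the data, passing the limit was not always enough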). The settings on record: CellTiter-Glo, 72 h, at 10 µM; for differential viability (reversal): stronger effect = higher value.
The nature of assay [7]: 384-well plate pilot, post-Golgi transport modulator project, inhibition of yeast transport mutant growth (AID 636; in the data active means inhibition above about 31%). The following applies: absorbance 615 nm, about 18 h, stronger effect = higher value.
A short description of assay [8]: growth suppression of yeast trafficking mutant, preliminary HTS, modulators of trafficking downstream of Golgi apparatus project, 1536-format plate, OD 615 nm (AID 637; in the data active means inhibition above about 30%). The following applies: yeast transport mutant growth, absorbance 615 nm, 18 h; stronger effect = higher value.
Where [9] appears, read: H69AR cells + 2 uM doxorubicin, measured here: viability with 2 uM doxorubicin, stronger effect = lower value.
The mark [10] stands for this setting: H69AR cells, compound alone cytotoxicity.

Calls of active or inactive are those of the source.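 How the source made its calls, unless noted: active means viability at or under a set limit in both replicates, limit being median viability minus 3 SD (cut at about 48% in these data, passing the limit was not always enough); inconclusive means at or under the limit in just one replicate; inactive means at or above the limit in both replicates.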

Usually viability stands for a read-out of living cells in per cent, often relative to untreated cells. The inhibition is the relative decrease from the control value, in per cent. With `CC(C)OP(=O)(c1ccc(N(C)C)cc1)C(O)c1ccccc1F` (stereo not given), the viability in assay [1] was 128%; in assay [3], 128% (inactive); in assay [4], 103% (inactive); in assay [5], 106% (inactive); in assay [6] (setting [9]), 87.5%; in assay [6] (setting [10]), 106%. Besides, the Her2 level in assay [2] is 113% (inactive). The differential viability (reversal) in assay [6] (H69AR cells + 2 uM doxorubicin) is 19% (inactive). In addition, the results for the inhibition in assay [7] and in assay [8] were -4.93% (inactive) and 3.06% (inactive), respectively.

Consider `COc1ccccc1OC(=O)c1ccc(SC)cc1OC`, for which the viability in assay [1] was 83%; in assay [3], 83% (inactive); in assay [4], 98.4% (inactive); in assay [5] it was 94.1% (inactive); in assay [6] (setting [9]), 91.4%; in assay [6] (setting [10]) it was 94.1%. For the same compound, in assay [2], the Her2 level was 88% (inactive). Moreover, in assay [6] (H69AR cells + 2 uM doxorubicin), the differential viability (reversal) was 2.65% (inactive). For the same compound, the inhibition in assay [7] was 1.05% (inactive); in assay [8], -5.97% (inactive).

`O=C(CSc1nnc(-c2cnccn2)n1Cc1ccco1)c1ccc(Cl)cc1`: the viability in assay [1] was 90%; in assay [3], 90% (inactive); in assay [4], 105% (inactive); in assay [5], 80.7% (inactive); in assay [6] (setting [9]), 83.5%; in assay [6] (setting [10]), 80.7%. Moreover, the Her2 level in assay [2] is 81% (inactive). Further, the differential viability (reversal) in assay [6] (H69AR cells + 2 uM doxorubicin) was -2.83% (inactive). Further, the values for the inhibition in assay [7] and in assay [8] were -0.78% (inactive) and 6.5% (inactive), respectively.

Turning to `CCCCCCC(=O)c1c(C)[nH]c(C(=O)OCC)c1C`, the viability in assay [1] was 98%; in assay [3], 98% (inactive); in assay [4] it was 60.2% (inactive); in assay [5] it was 92.7% (inactive); in assay [6] (setting [9]) it was 85.8%; in assay [6] (setting [10]) it was 92.7%. Moreover, the Her2 level in assay [2] was 86.5% (inactive). The differential viability (reversal) in assay [6] (H69AR cells + 2 uM doxorubicin) is 6.9% (inactive). The inhibition was -5.73% (inactive) in assay [7] and 4.03% (inactive) in assay [8].

For `CC(C)(C)NC(=O)C(c1ccco1)N(C(=O)Cn1nnc(-c2ccc(F)cc2)n1)c1ccccc1` (stereo not given), the viability in assay [1] was 89.5%; in assay [3] it was 89.5% (inactive); in assay [4], 101% (inactive); in assay [5], 102% (inactive); in assay [6] (setting [9]) it was 98.4%; in assay [6] (setting [10]) it was 102%. Besides, in assay [2], the Her2 level is 80% (inactive). Also, the differential viability (reversal) in assay [6] (H69AR cells + 2 uM doxorubicin) is 3.25% (inactive). The inhibition is -0.92% (inactive) in assay [7] and 0% (inactive) in assay [8].

For `Cc1cc(NCCN2CCOCC2)n2nc(C)c(-c3ccccc3)c2n1`, the viability in assay [1] is 102%; in assay [3], 102% (inactive); in assay [4], 91.1% (inactive); in assay [5] it was 96.4% (inactive); in assay [6] (setting [9]) it was 83.6%; in assay [6] (setting [10]), 96.4%. In assay [2], the Her2 level was 87% (inactive). Moreover, in assay [6] (H69AR cells + 2 uM doxorubicin), the differential viability (reversal) was 12.8% (inactive). Besides, the inhibition was -0.52% (inactive) in assay [7] and -3.33% (inactive) in assay [8].

`CCC(C)NC(=O)CCNS(=O)(=O)c1ccc(Br)cc1` (stereo not given): the viability is 95.5% in assay [1]; 95.5% (inactive) in assay [3]; 99.2% (inactive) in assay [4]; 98.5% (inactive) in assay [5]; 95.8% in assay [6] (setting [9]); 98.5% in assay [6] (setting [10]). Moreover, the Her2 level in assay [2] was 73% (inactive). The differential viability (reversal) in assay [6] (H69AR cells + 2 uM doxorubicin) was 2.66% (inactive). Moreover, the results for the inhibition in assay [7] and in assay [8] were -4.74% (inactive) and -1.67% (inactive), respectively.

For the compound `CC(=O)Nc1ccc(S(=O)(=O)n2cnc(C)c2)cc1`, the viability in assay [1] is 91%; in assay [3] it was 91% (inactive); in assay [4] it was 102% (inactive); in assay [5], 104% (inactive); in assay [6] (setting [9]), 99.6%; in assay [6] (setting [10]), 104%. For the same compound, the Her2 level in assay [2] was 93.5% (inactive). Moreover, the differential viability (reversal) in assay [6] (H69AR cells + 2 uM doxorubicin) is 3.98% (inactive). Also, the figures for the inhibition in assay [7] and in assay [8] were -0.53% (inactive) and -5% (inactive), respectively.

Turning to `Cc1c(C)c2cc(Cl)c(O)c(CN3CCCCC3)c2oc1=O`, the viability in assay [1] was 97.5%; in assay [3], 97.5% (inactive); in assay [4] it was 102% (inactive); in assay [5] it was 99% (inactive); in assay [6] (setting [9]) it was 95.5%; in assay [6] (setting [10]), 99%. In addition, in assay [2], the Her2 level is 112% (inactive). Moreover, in assay [6] (H69AR cells + 2 uM doxorubicin), the differential viability (reversal) is 3.51% (inactive). The inhibition in assay [7] was 1.18% (inactive); in assay [8] it was 5.57% (inactive).

Consider `COCCn1c(CN2CCN(c3ccccc3F)CC2)nc2c1c(=O)n(C)c(=O)n2C`, for which the viability in assay [1] was 105%; in assay [3] it was 105% (inactive); in assay [4] it was 84.5% (inactive); in assay [5] it was 95.8% (inactive); in assay [6] (setting [9]), 95.6%; in assay [6] (setting [10]), 95.8%. In addition, the Her2 level in assay [2] was 138% (inactive). Further, the differential viability (reversal) in assay [6] (H69AR cells + 2 uM doxorubicin) was 0.255% (inactive). For the same compound, the results for the inhibition in assay [7] and in assay [8] were -1.2% (inactive) and 1.5% (inactive), respectively.

Regarding `CN1C(=O)C(O)(CC(=O)c2ccc3c(c2)OCO3)c2ccccc21` (stereo not given), the viability in assay [1] is 99.5%; in assay [3] it was 99.5% (inactive); in assay [4] it was 84.7% (inactive); in assay [5] it was 82.5% (inactive); in assay [6] (setting [9]) it was 73.3%; in assay [6] (setting [10]) it was 82.5%. Moreover, the Her2 level in assay [2] was 90.5% (inactive). Moreover, the differential viability (reversal) in assay [6] (H69AR cells + 2 uM doxorubicin) is 9.22% (inactive). Besides, the inhibition in assay [7] is 0.52% (inactive); in assay [8], -0.83% (inactive).

As for `CC(C)CCNC(=O)NC(=O)CSc1nnc(-c2ccccc2F)n1N`, the viability in assay [1] was 94%; in assay [3] it was 94% (inactive); in assay [4], 99.9% (inactive); in assay [5], 98.1% (inactive); in assay [6] (setting [9]), 91.9%; in assay [6] (setting [10]), 98.1%. In addition, the Her2 level in assay [2] was 108% (inactive). In addition, the differential viability (reversal) in assay [6] (H69AR cells + 2 uM doxorubicin) is 6.23% (inactive). Also, the inhibition in assay [7] was 8.03% (inactive); in assay [8] it was 14.8% (inactive).

Regarding `COc1cc(C2C(C#N)=C(C)NC3=C2C(=O)CC(C)(C)C3)ccc1O` (stereo not given), the viability in assay [1] is 100%; in assay [3], 100% (inactive); in assay [4], 94.7% (inactive); in assay [5] it was 101% (inactive); in assay [6] (setting [9]), 97.1%; in assay [6] (setting [10]), 101%. Also, the Her2 level in assay [2] was 84% (inactive). Also, the differential viability (reversal) in assay [6] (H69AR cells + 2 uM doxorubicin) was 3.54% (inactive). Besides, the inhibition in assay [7] is -6.13% (inactive); in assay [8] it was -7.46% (inactive).

For the compound `COc1ccccc1N1CCN(C(=O)c2ccc3nc(-c4ccco4)c(-c4ccco4)nc3c2)CC1`, the viability in assay [1] is 103%; in assay [3] it was 103% (inactive); in assay [4] it was 48.5% (inactive); in assay [5] it was 69.6% (inactive); in assay [6] (setting [9]), 77.6%; in assay [6] (setting [10]), 69.6%. In addition, the Her2 level in assay [2] is 79.5% (inactive). Moreover, the differential viability (reversal) in assay [6] (H69AR cells + 2 uM doxorubicin) is -8.06% (inactive). In addition, the inhibition in assay [7] is -4.67% (inactive); in assay [8] it was -4.1% (inactive).
